HTRA1 inhibitor = HTRA1 (human) protease inhibition; inhibition, % at 5.96 µM; AID 504803; Q92743; recombinant HTRA1, FP-rhodamine activity-based probe, fluorescence polarization; hit rate 0.5% among 340,000; in the data active = inhibition above about 36%;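 note: 0% = enzyme with DMSO and 100% = wells lacking enzyme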
ABHD4 inh = ABHD4 (mouse) inhibition, primary FP screen | hit rate 0.54% among 370,000 | purified mABHD4, FP-Rh probe fluorescence polarization | Q8VD66 | inhibition, % at 8.92 µM | AID 720543;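 active = inhibition exceeding the mean over every tested compound plus 3 SD, cut at about 30% in these data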;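 note: 0% = plate median of compound wells and 100% = S159A mutant with DMSO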
Target sequence (Q8VD66 whole entry, looked up): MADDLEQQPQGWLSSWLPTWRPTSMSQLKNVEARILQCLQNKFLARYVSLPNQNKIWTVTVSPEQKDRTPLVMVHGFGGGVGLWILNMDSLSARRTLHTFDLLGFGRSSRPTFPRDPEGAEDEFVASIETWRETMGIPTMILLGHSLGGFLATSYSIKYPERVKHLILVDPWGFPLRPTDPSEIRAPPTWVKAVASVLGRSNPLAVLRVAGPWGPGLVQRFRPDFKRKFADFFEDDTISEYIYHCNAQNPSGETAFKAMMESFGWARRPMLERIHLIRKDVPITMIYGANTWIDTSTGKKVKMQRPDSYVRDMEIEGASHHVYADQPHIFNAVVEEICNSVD
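Assay system: Wild-type mouse ABHD4 protein | Medium: HEPES pH 7.0 buffer, 150 mM NaCl, 0.01% Pluronic F-127 | Incubation: Enzyme–compound pre-incubation 45 min, then probe 60 min, both 25 °C | Technique: Fluorescence polarization with parallel and perpendicular emission, 525/598 nm | Evaluation: % inhibition of FP-Rh probe binding versus controls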
TCR CD3 inh = human TCR-CD3 binding inhibition; TAMRA-labeled TCR probe fluorescence, biochemical; inhibition, % at 9.4 µM; hit rate 0.37% among 360,000; AID 651800;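 note: recombinant mutant TCR 2C K166C tagged with TAMRA read by polarization; 0% = receptor in buffer alone and 100% = receptor with positive control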
SIAE inh = blocks human sialic acid acetylesterase | SIAE FP-Rh probe binding, fluorescence polarization | inhibition, % at 9.66 µM | hit rate 0.69% among 370,000;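 active = inhibition above a cutoff: mean of compounds within the control limits plus 3 SD of those, cut at about 17% in these data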;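 note: 0% = plate median of compound wells and 100% = probe without SIAE protein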
PRMT1 FP inh = inhibitors of human PRMT1. recombinant PRMT1, activity-based probe fluorescence polarization. inhibition, % at 2.79 µM. hit rate 1.3% among 370,000. AID 652257;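 active = inhibition above about 21% made by adding two undisclosed values, limit read from the data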
Target sequence (Q99873 whole entry, looked up): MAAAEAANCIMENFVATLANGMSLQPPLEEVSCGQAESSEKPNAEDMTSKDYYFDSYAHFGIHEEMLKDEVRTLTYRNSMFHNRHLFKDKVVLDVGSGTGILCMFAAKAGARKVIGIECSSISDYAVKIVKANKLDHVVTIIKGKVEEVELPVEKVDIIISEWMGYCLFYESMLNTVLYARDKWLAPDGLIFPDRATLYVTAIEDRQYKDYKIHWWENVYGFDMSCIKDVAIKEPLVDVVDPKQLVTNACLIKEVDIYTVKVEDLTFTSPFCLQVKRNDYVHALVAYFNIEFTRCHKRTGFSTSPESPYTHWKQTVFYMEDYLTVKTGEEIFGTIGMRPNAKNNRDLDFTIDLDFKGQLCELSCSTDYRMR
PAD4 FP inh = PAD4 (human) enzyme inhibition; Q9UM07; AID 485272; inhibition, % at 6.36 µM; recombinant PAD4, RCA probe fluorescence polarization; hit rate 0.41% among 330,000;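 active = percent inhibition above a cutoff equal to the mean of all tested compounds plus 3 SD, cut at about 15% in these data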;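 note: 0% = PAD4 with RCA probe and DMSO and 100% = probe without PAD4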
BSA probe FL = counter-screen for TCR-CD3 interaction inhibitors: BSA probe; hit rate 10% among 1,200; inhibition, % at 9.4 µM; TAMRA-labeled BSA probe fluorescence counterscreen; AID 652035; shares compounds with TCR CD3 inh; in the data active = inhibition above about 23%;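 note: 0% = buffer low control and 100% = reference high control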
TCR-CD3 inh conf = TCR-CD3 interaction inhibition, confirmation; inhibition, % at 9.4 µM; hit rate 48% among 1,200; shares compounds with TCR CD3 inh; AID 652036; TAMRA-labeled TCR probe fluorescence binding assay
An asterisk follows results filed as active; x = no result given. Shown are actives, neighbours in structure and some others; about 2.9% of the full set was active somewhere. Cut-off read from the data, not from the text of the source, unless noted: active = inhibition above about 19%; inactive = the rest.

SMILES | HTRA1 inhibitor | ABHD4 inh | TCR CD3 inh | SIAE inh | PRMT1 FP inh | PAD4 FP inh | BSA probe FL | TCR-CD3 inh conf
CC(C)Oc1cccc(-c2csc(N3CCC(C(N)=O)CC3)n2)c1 | x | 0.7 | x | 2.6 | -3.5 | x | x | x
CC(C)(C)c1ccc(/C=N/N2C(=O)CSC2=S)cc1 | 1.8 | -0.7 | 7.0 | -3.4 | 3.5 | -4.6 | x | x
Cc1occc1C(=O)NNC(=O)Nc1ccc(F)cc1F | -1.5 | -0.1 | 2.1 | -1.6 | -2.0 | 4.6 | x | x
C/C(=N\NC(=O)c1c(C)nc2ccccn12)c1ccc(O)cc1O | 9.1 | 14.0 | 49.4* | 4.8 | 0.3 | 3.2 | -12.5 | 36.6*
O=[N+]([O-])c1ccc(CSc2nnc(-c3cccc(Cl)c3)n2Cc2ccco2)cc1 | x | 4.8 | x | 9.8 | 2.9 | x | x | x
CCOc1cccc(C=NNC(=O)C(=O)Nc2cccc(C(F)(F)F)c2)c1O | x | 8.5 | 7.6 | 3.6 | 1.7 | x | x | x
Cc1ccc(S(=O)(=O)N2CCN(C(=O)C3CCCO3)CC2)cc1 (stereo not given) | 0.8 | -8.3 | 1.8 | -7.6 | -3.1 | -1.4 | x | x
Cc1nc2ccccc2n1CC(=O)c1ccc(O)c(O)c1 | 13.9 | 16.4 | 45.0* | 2.0 | 2.2 | 4.5 | -7.4 | 37.0*
CC(=O)NC(CC(=O)NNC(=O)c1cc2ccccc2cc1O)c1ccccc1 (stereo not given) | 15.0 | 16.9 | 49.9* | 8.4 | 7.7 | -2.3 | -4.3 | 31.0*
COC(=O)C1CN(Cc2cn(CCC3OCCO3)nn2)CCS(=O)(=O)N1Cc1ccc(OC)cc1 (stereo not given) | x | 3.6 | x | 3.1 | 0.3 | x | x | x
C[C@@H](CO)N(Cc1cn(Cc2ccccc2)nn1)S(=O)(=O)c1ccccc1Br | x | -5.5 | x | 1.7 | 0.2 | x | x | x
CC(=O)c1c(C)[nH]c(C(=O)OCc2nnc(-c3ccc([N+](=O)[O-])cc3)o2)c1C | 8.0 | 18.1 | 26.5* | 10.2 | 24.3* | 4.1 | 1.8 | 9.1
O=C(O)CCc1ccc(-c2ccc(Cl)cc2)o1 | 0.6 | 5.0 | 2.2 | 8.8 | 18.6 | -0.6 | x | x
CCOc1ccc(-n2c(O)c(/C=N/NC(=O)C3COc4ccccc4O3)c3ccccc3c2=O)cc1 (stereo not given) | 14.4 | 19.6 | 20.3* | 2.4 | 1.9 | -3.4 | 0.3 | 36.5*
CCc1cccc2c(SC(C)C(=O)NCC3CCCO3)nc(-c3ccccc3)nc12 (stereo not given) | -6.0 | -4.4 | 4.6 | -12.0 | -0.7 | 3.6 | x | x
NC(=O)c1c(N)[nH]c(C(=O)c2ccccc2)c1-c1ccccc1C(F)(F)F | x | 1.6 | x | 4.1 | -1.5 | x | x | x
C[C@H]1[C@@H](OC(=O)Nc2ccccc2C(F)(F)F)CC[C@@]23CCCN2C(=O)CCC[C@@H]13 | x | -2.2 | x | 2.4 | -3.1 | x | x | x
CSc1ccc(/C=N/NC(=O)CNc2cccc3ccccc23)cc1 | 10.6 | 7.8 | 2.3 | 11.7 | 1.0 | -0.1 | x | x
CC(NCc1ccco1)C(=O)N1CCN(c2ccc(F)cc2)CC1 (stereo not given) | x | -2.6 | x | 4.8 | -3.3 | x | x | x
O=C(NNC(=O)c1cc2ccccc2cc1O)Nc1ccc(Br)cc1 | 10.4 | 5.7 | 22.9* | 15.9 | 5.5 | 0.6 | -10.8 | 21.6*
Cc1ccc(S(=O)(=O)Nc2ccccc2F)cc1C(=O)NNC(=O)c1ccccc1O | 26.4 | 4.9 | 19.1* | 5.6 | 3.4 | -6.2 | 12.0 | 25.2*
O[C@H](COc1cccc(F)c1)CN1CCC(C(O)(c2ccccc2)c2ccccc2)CC1 | x | 7.4 | x | -3.3 | 5.2 | x | x | x
COc1ccc(/C=c2/sc3n(c2=O)C(c2ccccc2OC)C2=C(N=3)c3ccccc3CC2)cc1O (stereo not given) | -39.6 | 21.4 | 3.6 | -4.8 | 6.7 | -3.5 | x | x
Cn1cccc1CC(=O)N/N=C/C=C/c1ccco1 | 8.3 | 6.2 | 19.8* | 3.9 | 14.6 | 0.4 | -11.0 | 10.3
CCOC(=O)[C@]12CCCCC/C=C\1N(Cc1ccc(OC)cc1)C(=O)[C@H]2CC(=O)NCc1ccc(OC)c(OC)c1 | x | -3.6 | x | -5.9 | 3.5 | x | x | x
SMILES | HTRA1 inhibitor | ABHD4 inh | TCR CD3 inh | SIAE inh | PRMT1 FP inh | PAD4 FP inh | BSA probe FL | TCR-CD3 inh conf
O=C(O)c1ccc(-n2cccc2/C=N\NC(=O)c2cc3cc(Br)ccc3o2)cc1 | -17.0 | -2.3 | 28.7* | -3.4 | 3.9 | -4.0 | -5.6 | 37.4*
COC(=O)C1=C(C)N(Cc2cccc(C(F)(F)F)c2)C(=NCc2cc(OC)c(OC)c(OC)c2)NC1c1cccc(C(F)(F)F)c1 (stereo not given) | x | 7.1 | 2.6 | 3.4 | -4.3 | x | x | x
O=C(NC(=S)Nc1ccc(Br)cn1)c1cccs1 | 2.8 | 5.6 | 26.8* | -2.8 | 0.1 | -2.0 | 2.9 | 1.1
CCN(CC)CCC(c1cc(OC)c(OC)c(OC)c1)c1c(OC)cc(OC)c2ccc(=O)oc12 (stereo not given) | -3.2 | 0.4 | 95.5* | 0.6 | -0.8 | 0.0 | 7.0 | -0.2
CN1CCN(C(c2ccc(F)cc2)c2ccc3cccnc3c2O)CC1 (stereo not given) | 5.4 | x | x | x | x | x | x | x
O=C(NNC(=O)c1cc2ccccc2cc1O)NC1CCCCC1 | 28.4 | 13.1 | 21.9* | 7.2 | 0.4 | x | -10.5 | 18.1
CC1=C(C(=O)OC(C)C)C(c2ccc(Cl)cc2)n2c(sc(=Cc3ccc(OCC(=O)O)cc3)c2=O)=N1 (stereo not given) | x | -28.3 | 8.4 | -17.1 | 11.9 | x | x | x
COc1ccc(N2CC(C(=O)N3CCCC(C)C3)CC2=O)cc1 (stereo not given) | 2.8 | -4.7 | 141.6* | 2.4 | -0.6 | 1.0 | -0.1 | 0.3
Clc1ccc([C@H]2OC[C@@]3(CNCCc4c[nH]c5ccccc45)CS[C@H](c4ccc(Cl)cc4)N23)cc1 | x | 2.6 | x | 6.0 | -0.6 | x | x | x
C[C@@H]1CN([C@H](C)CO)C(=O)c2cc(NC(=O)Nc3ccc(C(F)(F)F)cc3)ccc2O[C@H]1CN(C)S(=O)(=O)c1cccs1 | -158.1 | -134.9 | 43.1* | -195.1 | -0.3 | -5.9 | 10.3 | 23.1*
CC(=O)Nc1cccc(NC(=O)COc2ccccc2C)c1 | 7.5 | 0.3 | 21.4* | 0.0 | 1.7 | -9.3 | 2.7 | -0.4
NC(=O)c1ccc(-n2nnnc2SCC(=O)c2ccc(O)c(O)c2)cc1 | 28.8 | 22.7 | 28.4* | 5.3 | 9.1 | -3.7 | -10.1 | 38.9*
CCOC(=O)c1ccc(NC(=S)N2CCN(C)CC2)cc1 | 3.3 | -6.9 | -3.3 | -2.4 | 2.5 | -2.9 | x | x
CCSc1nc(O)cc(=O)[nH]1 | 2.4 | -3.6 | 1.9 | -3.5 | -1.9 | -3.6 | x | x
C[C@H](CO)N1C[C@H](C)[C@@H](CN(C)S(=O)(=O)c2cccs2)Oc2ccc(NC(=O)Nc3ccc(C(F)(F)F)cc3)cc2C1=O | -123.5 | -111.5 | 27.6* | -210.1 | 1.3 | -4.6 | 8.2 | 19.3*
O=C(NNC(=O)c1cc2ccccc2cc1O)Nc1ccc(F)cc1F | 18.0 | 1.1 | 19.9* | 9.1 | -0.3 | 0.3 | 4.5 | 19.1*
O=C(c1ccc2nc(-c3ccco3)c(-c3ccco3)nc2c1)N1CCN(c2ncccn2)CC1 | 22.2 | 32.6* | 29.3* | 35.5* | 35.3* | -6.4 | -0.9 | 24.8*
C=CCN1[C@@H](C)COc2cc(N3CCCC3)ccc2S1(=O)=O | x | 7.3 | x | -1.7 | 0.3 | x | x | x
